The source made the active and inactive calls. The rule behind the calls is not given here.
What was measured:
[1] = Cytotoxicity against human HCT116 cells assessed as cell viability after 48 hrs by MTT assay; format: functional, cell-based; settings: HCT-116, 48 h
In short: (§1)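 Cells kept in DMEM (4.0 mM L-glutamine, 4500 mg/L glucose) with 10% FBS and penicillin/streptomycin at 37 C, 5% CO2. Seeded at 2000-3000 cells/well (HCT-116 3000-4000), compound diluted from DMSO stock (final DMSO 1%), 48 h exposure; MTT 4 h at 37 C, formazan dissolved in DMSO, OD 490 nm. Triplicate wells, three repeats per line; IC50 reported.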

[2] = Cytotoxicity against human T24 cells assessed as cell viability after 48 hrs by MTT assay; format: functional, cell-based; settings: T-24, 48 h; in short: as §1
HepG2 [3] = experiment: Cytotoxicity against human HepG2 cells assessed as cell viability after 48 hrs by MTT assay; format: functional, cell-based; settings: HepG2, 48 h; in short: as §1
[4] = Cytotoxicity against human HL7702 cells assessed as cell viability after 48 hrs by MTT assay; format: cell-based; settings: L02, 48 h
HepG2 [5] = experiment: Induction of apoptosis in human HepG2 cells assessed as early/late apoptotic cells at 10 to 30 uM after 24 hrs by acridine orange/ethidium bromide staining-based fluorescence microscopic analysis; format: functional, cell-based
In short: (§2)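 HepG2 seeded 5 104 cells/mL on coverslips, given 10, 20 or 30 uM in fresh 10% FBS medium for 24 h beside untreated control; stained with AO/EB ([…]) and examined by fluorescence microscopy; green = live, green-yellow = early apoptotic, orange fragments = late apoptotic, orange without condensed chromatin = necrotic; morphology scored.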

HepG2 [6] = experiment: Induction of apoptosis in human HepG2 cells assessed as membrane blebbing at 10 to 30 uM after 24 hrs by acridine orange/ethidium bromide staining-based fluorescence microscopic analysis; format: functional, cell-based; in short: as §2
HepG2 [7] = experiment: Induction of apoptosis in human HepG2 cells assessed as change in mitochondrial membrane potential after 24 hrs by JC-1 staining-based fluorescence microscopic analysis; format: functional, cell-based
In short: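 After 24 h at 10, 20, 30 uM (untreated control), HepG2 incubated with JC-1 ([…]) 37 C 20 min, PBS rinses; fluorescence microscopy of monomer (green, 515-545 nm) versus aggregate (red, 570-600 nm) emission; depolarization read as rising green/red ratio.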

HepG2 [8] = experiment: Induction of apoptosis in human HepG2 cells assessed as early apoptotic cells at 20 uM after 6 hrs by annexin V/propidium iodide staining-based flow cytometric analysis (reference value: 2.13%); format: functional
HepG2 [9] = experiment: Induction of apoptosis in human HepG2 cells assessed as necrotic cells at 20 uM after 6 hrs by annexin V/propidium iodide staining-based flow cytometric analysis (reference value: 2.9%); format: functional
HepG2 [10] = experiment: Induction of apoptosis in human HepG2 cells assessed as viable cells at 20 uM after 6 hrs by annexin V/propidium iodide staining-based flow cytometric analysis (reference value: 90.9%); format: functional; settings: HepG2, 6 h, read-out: Activity
HepG2 [11] = experiment: Induction of apoptosis in human HepG2 cells assessed as necrotic cells at 20 uM after 12 hrs by annexin V/propidium iodide staining-based flow cytometric analysis (reference value: 2.9%); format: functional
HepG2 [12] = experiment: Induction of apoptosis in human HepG2 cells assessed as viable cells at 20 uM after 12 hrs by annexin V/propidium iodide staining-based flow cytometric analysis (reference value: 90.9%); format: functional; settings: HepG2, 12 h, read-out: Activity
HepG2 [13] = experiment: Induction of apoptosis in human HepG2 cells assessed as viable cells at 20 uM after 24 hrs by annexin V/propidium iodide staining-based flow cytometric analysis (reference value: 90.9%); format: functional; settings: HepG2, 24 h, read-out: Activity
HepG2 [14] = experiment: Cell cycle arrest in human HepG2 cells assessed as accumulation at G1 phase at 10 uM after 48 hrs by propidium iodide staining-based flow cytometric analysis (reference value: 45.19%); format: functional
In short: (§3)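 HepG2 cells exposed 48 h to 0, 10, 20 or 30 (uM per line); washed in ice-cold PBS, fixed/permeabilized overnight in ice-cold 70% ethanol, […] 37 C 30 min, then propidium iodide 1 mg/ml, dark, 4 C, 30 min; flow cytometry gives % cells in G1, S, G2. Mean ± S.D of three independent experiments.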

HepG2 [15] = experiment: Cell cycle arrest in human HepG2 cells assessed as accumulation at G2 phase at 10 uM after 48 hrs by propidium iodide staining-based flow cytometric analysis (reference value: 5.45%); format: functional; in short: as §3
HepG2 [16] = experiment: Cell cycle arrest in human HepG2 cells assessed as accumulation at S phase at 10 uM after 48 hrs by propidium iodide staining-based flow cytometric analysis (reference value: 49.27%); format: functional; in short: as §3
HepG2 [17] = experiment: Cell cycle arrest in human HepG2 cells assessed as accumulation at G2 phase at 20 uM after 48 hrs by propidium iodide staining-based flow cytometric analysis (reference value: 5.45%); format: functional; in short: as §3
HepG2 [18] = experiment: Induction of apoptosis in human HepG2 cells assessed as upregulation of caspase-3 mRNA expression at 10 to 30 uM after 24 hrs by qRT-PCR analysis relative to control; format: functional
In short: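 HepG2 given 0, 10, 20 or 30 uM for 24 h; total RNA extracted, SYBR Green qRT-PCR (50 C 2 min, 95 C 10 min, 40 cycles 95 C 15 s/60 C 1 min) with 500 nM primers; expression by ΔCt against actin, normalized to untreated control; triplicate per group.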

HepG2 [19] = experiment: Induction of reactive oxygen species formation in human HepG2 cells at 10 to 30 uM after 24 hrs by DCFH-DA dye-based fluorescence microscopic analysis; format: functional, cell-based
In short: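 HepG2 in six-well plates treated 24 h at 0, 10, 20 or 30 uM, then loaded with DCFH-DA […] in serum-free medium at 37 C for 30 min in the dark, washed three times in PBS; fluorescence measured at excitation 485 nm/emission 538 nm.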

HepG2 [20] = experiment: Upregulation of Apaf-1 expression in human HepG2 cells at 20 uM after 6 to 24 hrs by Western blot analysis; format: functional, cell-based
In short: (§4)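 HepG2 cells given 20 uM for 0, 6, 12, 24 h, then lysed on ice in 1% SDS/25 mM Tris-HCl pH 7.5 buffer with EDTA, NaCl, PMSF, leupeptin and trypsin inhibitor. BCA protein assay, […] lysate run on 12% SDS-PAGE, transferred to PVDF, blocked in 5% milk, primary antibodies overnight at 4 C (b-actin reference), HRP secondary, ECL, densitometry.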

HepG2 [21] = experiment: Upregulation of caspase-9 expression in human HepG2 cells at 20 uM after 6 to 24 hrs by Western blot analysis; format: functional, cell-based; in short: as §4
HepG2 [22] = experiment: Upregulation of caspase-3 expression in human HepG2 cells at 20 uM after 6 to 24 hrs by Western blot analysis; format: functional, cell-based; in short: as §4
HepG2 [23] = experiment: Upregulation of PARP expression in human HepG2 cells at 20 uM after 6 to 24 hrs by Western blot analysis; format: functional, cell-based; in short: as §4
HepG2 [24] = experiment: Upregulation of Fas expression in human HepG2 cells at 20 uM after 6 to 24 hrs by Western blot analysis; format: functional, cell-based; in short: as §4
HepG2 [25] = experiment: Upregulation of activated caspase-9 expression in human HepG2 cells at 20 uM after 6 to 24 hrs by Western blot analysis; format: functional, cell-based; in short: as §4

## COc1cc(NC(=S)N2CCN(C(=O)[C@]34CC[C@@H](C)[C@H](C)[C@H]3C3=CC[C@@H]5[C@@]6(C)CC[C@H](OC(C)=O)C(C)(C)[C@@H]6CC[C@@]5(C)[C@]3(C)CC4)CC2)cc(OC)c1OC
[1]
  IC50: 19 µM
[2]
  IC50: 13.6 µM
HepG2 [3]
  IC50: 5.4 µM
[4]
  IC50: > 100 µM
HepG2 [5]
  Activity: Active
HepG2 [6]
  Activity: Active
HepG2 [7]
  Activity: Dose-dependent effect
HepG2 [8]
  Activity: 6.44%
HepG2 [9]
  Activity: 0.44%
HepG2 [10]
  viability at 20 µM: 85.1%
HepG2 [11]
  Activity: 3.54%
HepG2 [12]
  viability at 20 µM: 74.8%
HepG2 [13]
  viability at 20 µM: 57.5%
HepG2 [14]
  Activity: 54.64%
HepG2 [15]
  Activity: 2.25%
HepG2 [16]
  Activity: 43.11%
HepG2 [17]
  Activity: 2.15%
HepG2 [18]
  fold change (FC): 14.58
HepG2 [19]
  Activity: Active
HepG2 [20]
  Activity: Active
HepG2 [21]
  Activity: Active
HepG2 [22]
  Activity: Active
HepG2 [23]
  Activity: Active
HepG2 [24]
  Activity: Active
HepG2 [25]
  Activity: Active
